From ChEMBL document CHEMBL3098000, “Imatinib analogs as potential agents for PET imaging of Bcr-Abl and c-KIT expression at a kinase level” (Bioorg Med Chem, 2014)

Columns and labels:
[1] = Drug uptake in human wild-type U87 cells incubated for 1 to 2 hrs measured after drug washout
Liver [2] = assay: Drug uptake in liver of mouse xenografted with human U87WT cells expressing human wild type c-KIT at 100 uCi, iv after 60 to 120 mins by PET analysis; type: ADME, organism-based; conditions: in vivo
Procedure, shortened: (§1)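 Nude mice carried K562, U87 or U87WT tumor cells injected in Matrigel (200 μl) into the dorsal shoulder areas. [18F]STI-571, labeled by nucleophilic substitution, was given at 100 μCi/mouse i.v. MicroPET imaging was done at 30, 60 and 90 min, with images also shown at 60 and 120 min. Some mice were sacrificed at 60 or 90 min for tissue sampling and autoradiography.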

K562 [3] = assay: Drug uptake in human K562 cells expressing Bcr-Abl after 30 to 210 mins in presence of unlabelled STI-571; type: ADME, cell-based
[4] = Drug uptake in mouse right shoulder xenografted with human U87 cells at 100 uCi, iv after 15 to 120 mins by PET analysis; type: ADME, organism-based, U-87MG ATCC; conditions: in vivo, in the assay text read “U87WT cells” for “U87 cells”
Procedure, shortened: as §1

K562 [5] = assay: Drug uptake in human K562 cells expressing Bcr-Abl incubated for 1 to 2 hrs measured after drug washout; type: ADME, cell-based
[6] = Drug uptake in human U87WT cells expressing human wild type c-KIT after 1 to 2 hrs; type: ADME, cell-based
Procedure, shortened: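 Cells were incubated with [18F]STI-571, and tracer accumulation and washout were measured at 1 and 2 h. U87WT cells were made by retroviral transduction of U87 cells with wild-type human c-KIT receptor. Specificity was tested by blocking with excess unlabelled STI-571.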

[7] = Drug uptake in mouse right shoulder xenografted with human K562 cells expressing Bcr-Abl at 100 uCi, iv after 15 to 120 mins by PET analysis; type: ADME, organism-based; conditions: in vivo
Procedure, shortened: as §1

Intestine [8] = assay: Drug uptake in intestine of mouse xenografted with human U87 cells at 100 uCi, iv after 60 to 120 mins by PET analysis; type: ADME, organism-based, U-87MG ATCC; conditions: in vivo
Procedure, shortened: as §1

K562 [9] = assay: Drug uptake in human K562 cells expressing Bcr-Abl after 30 mins; type: ADME, cell-based; conditions: k562, 0.5 h
Tumour [10] = assay: Drug uptake in tumor of mouse xenografted with human U87WT cells expressing human wild type c-KIT at 100 uCi, iv after 60 to 120 mins by PET analysis; type: ADME, organism-based, Neoplasm; conditions: in vivo
Procedure, shortened: as §1

[11] = Drug uptake in mouse digestive tract xenografted with human U87 cells at 100 uCi, iv after 15 to 120 mins by PET analysis; type: ADME, organism-based, U-87MG ATCC; conditions: in vivo
Procedure, shortened: as §1

Liver [12] = assay: Drug uptake in liver of mouse xenografted with human K562 cells expressing Bcr-Abl at 100 uCi, iv after 60 to 120 mins by PET analysis; type: ADME, organism-based; conditions: in vivo
Procedure, shortened: as §1

[13] = Drug uptake in mouse digestive tract xenografted with human K562 cells expressing Bcr-Abl at 100 uCi, iv after 15 to 120 mins by PET analysis; type: ADME, organism-based; conditions: in vivo
Procedure, shortened: as §1

Intestine [14] = assay: Drug uptake in intestine of mouse xenografted with human K562 cells expressing Bcr-Abl at 100 uCi, iv after 60 to 120 mins by PET analysis; type: ADME, organism-based; conditions: in vivo
Procedure, shortened: as §1

K562 [15] = assay: Drug uptake in human K562 cells expressing Bcr-Abl after 1 to 2 hrs; type: ADME, cell-based
Tumour [16] = assay: Drug uptake in tumor of mouse xenografted with human U87 cells at 100 uCi, iv after 60 to 120 mins by PET analysis; type: ADME, organism-based, Neoplasm, U-87MG ATCC; conditions: in vivo
Procedure, shortened: as §1

Liver [17] = assay: Drug uptake in liver of mouse xenografted with human U87 cells at 100 uCi, iv after 60 to 120 mins by PET analysis; type: ADME, organism-based, U-87MG ATCC; conditions: in vivo
Procedure, shortened: as §1

[18] = Drug uptake in mouse right shoulder xenografted with human U87WT cells expressing human wild type c-KIT at 100 uCi, iv after 15 to 120 mins by PET analysis; type: ADME, organism-based; conditions: in vivo
Procedure, shortened: as §1

[19] = Drug uptake in mouse digestive tract xenografted with human U87WT cells expressing human wild type c-KIT at 100 uCi, iv after 15 to 120 mins by PET analysis; type: ADME, organism-based; conditions: in vivo
Procedure, shortened: as §1

Intestine [20] = assay: Drug uptake in intestine of mouse xenografted with human U87WT cells expressing human wild type c-KIT at 100 uCi, iv after 60 to 120 mins by PET analysis; type: ADME, organism-based; conditions: in vivo
Procedure, shortened: as §1

Tumour [21] = assay: Drug uptake in tumor of mouse xenografted with human K562 cells expressing Bcr-Abl at 100 uCi, iv after 60 to 120 mins by PET analysis; type: ADME, organism-based, Neoplasm; conditions: in vivo
Procedure, shortened: as §1

Bcr/Abl fusion protein = Bcr/Abl fusion protein (Homo sapiens, UniProt P00519); assay: Inhibition of Bcr-Abl (unknown origin) phosphorylation by spectrophotometric assay; type: protein assay
Bcr/Abl fusion protein, sequence (P00519 whole entry, the tested form may be a part): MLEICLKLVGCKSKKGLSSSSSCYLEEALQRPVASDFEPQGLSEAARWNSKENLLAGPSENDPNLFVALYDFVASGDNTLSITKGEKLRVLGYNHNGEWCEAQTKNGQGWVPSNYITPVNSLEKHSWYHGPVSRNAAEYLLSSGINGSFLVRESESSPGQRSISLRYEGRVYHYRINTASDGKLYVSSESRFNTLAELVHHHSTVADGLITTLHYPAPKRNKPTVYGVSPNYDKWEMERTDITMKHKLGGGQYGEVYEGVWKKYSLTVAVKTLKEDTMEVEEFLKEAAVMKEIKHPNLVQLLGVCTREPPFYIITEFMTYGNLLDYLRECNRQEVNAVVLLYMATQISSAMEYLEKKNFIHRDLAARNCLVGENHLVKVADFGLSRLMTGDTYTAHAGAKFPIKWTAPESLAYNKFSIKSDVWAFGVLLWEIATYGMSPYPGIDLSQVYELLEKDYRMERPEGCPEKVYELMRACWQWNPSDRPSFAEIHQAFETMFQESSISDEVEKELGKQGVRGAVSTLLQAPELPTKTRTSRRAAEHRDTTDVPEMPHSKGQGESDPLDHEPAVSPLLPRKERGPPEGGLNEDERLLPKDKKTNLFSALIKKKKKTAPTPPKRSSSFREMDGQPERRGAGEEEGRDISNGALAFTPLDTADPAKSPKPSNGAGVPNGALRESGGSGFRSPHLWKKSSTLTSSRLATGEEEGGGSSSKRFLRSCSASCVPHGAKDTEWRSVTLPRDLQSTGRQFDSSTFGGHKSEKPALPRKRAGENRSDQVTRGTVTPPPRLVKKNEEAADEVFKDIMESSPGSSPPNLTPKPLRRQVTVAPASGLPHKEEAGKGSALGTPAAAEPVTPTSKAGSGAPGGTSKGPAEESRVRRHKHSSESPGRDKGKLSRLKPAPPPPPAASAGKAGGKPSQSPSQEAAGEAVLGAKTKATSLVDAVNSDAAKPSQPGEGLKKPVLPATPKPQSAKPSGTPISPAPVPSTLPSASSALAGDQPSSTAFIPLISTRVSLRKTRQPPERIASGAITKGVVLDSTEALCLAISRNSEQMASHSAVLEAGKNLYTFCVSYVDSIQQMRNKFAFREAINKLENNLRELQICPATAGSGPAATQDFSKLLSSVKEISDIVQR
Bcr/Abl fusion protein, sequence (P11274 whole entry, further chain, the tested form may be a part): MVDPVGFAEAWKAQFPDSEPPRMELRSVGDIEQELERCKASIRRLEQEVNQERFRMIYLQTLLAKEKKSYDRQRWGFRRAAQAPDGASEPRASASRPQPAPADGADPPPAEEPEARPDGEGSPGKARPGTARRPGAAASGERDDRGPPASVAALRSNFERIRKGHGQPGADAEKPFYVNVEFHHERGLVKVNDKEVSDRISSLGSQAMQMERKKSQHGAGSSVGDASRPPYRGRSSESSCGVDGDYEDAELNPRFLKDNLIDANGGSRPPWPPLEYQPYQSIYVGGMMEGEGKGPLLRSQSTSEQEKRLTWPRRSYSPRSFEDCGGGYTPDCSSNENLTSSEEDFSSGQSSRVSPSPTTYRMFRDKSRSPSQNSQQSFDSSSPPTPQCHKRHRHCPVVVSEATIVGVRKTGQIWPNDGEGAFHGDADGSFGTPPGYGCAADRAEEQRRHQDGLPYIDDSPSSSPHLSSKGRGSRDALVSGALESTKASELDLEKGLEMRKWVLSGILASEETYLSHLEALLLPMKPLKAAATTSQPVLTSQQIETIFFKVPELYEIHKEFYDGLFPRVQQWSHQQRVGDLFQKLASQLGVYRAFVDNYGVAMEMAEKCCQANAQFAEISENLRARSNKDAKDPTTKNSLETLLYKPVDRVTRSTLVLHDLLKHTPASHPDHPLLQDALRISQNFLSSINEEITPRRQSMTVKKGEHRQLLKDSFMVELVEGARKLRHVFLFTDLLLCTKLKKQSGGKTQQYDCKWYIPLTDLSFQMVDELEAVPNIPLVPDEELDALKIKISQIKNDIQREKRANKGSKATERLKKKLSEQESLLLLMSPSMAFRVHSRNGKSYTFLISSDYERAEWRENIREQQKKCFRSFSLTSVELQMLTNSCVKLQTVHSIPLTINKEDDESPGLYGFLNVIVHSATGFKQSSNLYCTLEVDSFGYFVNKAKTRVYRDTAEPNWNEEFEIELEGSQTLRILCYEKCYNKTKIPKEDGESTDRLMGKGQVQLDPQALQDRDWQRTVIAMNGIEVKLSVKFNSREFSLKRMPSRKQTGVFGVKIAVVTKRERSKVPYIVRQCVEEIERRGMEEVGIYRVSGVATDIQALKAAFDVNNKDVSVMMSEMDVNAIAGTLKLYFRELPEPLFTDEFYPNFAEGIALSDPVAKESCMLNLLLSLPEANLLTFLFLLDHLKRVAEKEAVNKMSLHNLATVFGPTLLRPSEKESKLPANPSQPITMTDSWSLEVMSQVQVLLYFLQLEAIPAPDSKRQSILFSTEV

Intestine [22] = assay: Drug uptake in intestine of mouse xenografted with human U87 cells after 45 mins by PET analysis; type: ADME, U-87MG ATCC; conditions: in vivo, 0.75 h
Intestine [23] = assay: Drug uptake in intestine of mouse xenografted with human U87WT cells expressing human wild type c-KIT after 45 mins by PET analysis; type: ADME, tissue-based; conditions: in vivo, 0.75 h
Mus musculus = assay: Drug uptake in mouse xenografted with human K562 cells expressing Bcr-Abl after 45 mins by PET analysis; type: ADME, organism-based; conditions: in vivo, 0.75 h

For Cc1ccc(NC(=O)c2ccc(CN3CCN(CC[18F])CC3)cc2)cc1Nc1nccc(-c2cccnc2)n1, the Drug uptake [1] was “Not Active”, the Drug uptake (Liver [2]) was “Active” and the Drug uptake (K562 [3]) was “Not Active”. For the same molecule, the Drug uptake [4] was “Active”, the Drug uptake (K562 [5]) was “Active” and the Drug uptake [6] was “Not Active”. For the same molecule, the Drug uptake [7] was “Active”, the Drug uptake (Intestine [8]) was “Active” and the Drug uptake (K562 [9]) was “Active”. The Drug uptake (Tumour [10]) was “Active”, the Drug uptake [11] was “Active” and the Drug uptake (Liver [12]) was “Active”. The Drug uptake [13] was “Active”, the Drug uptake (Intestine [14]) was “Active” and the Drug uptake (K562 [15]) was “Active”. The Drug uptake (Tumour [16]) was “Active”, the Drug uptake (Liver [17]) was “Active” and the Drug uptake [18] was “Active”. The Drug uptake [19] was “Active”, the Drug uptake (Intestine [20]) was “Active” and the Drug uptake (Tumour [21]) was “Active”.

For Cc1ccc(NC(=O)c2ccc(CN3CCN(Cc4ccc(I)cc4)CC3)cc2)cc1Nc1nccc(-c2cccnc2)n1, the IC50 (Bcr/Abl fusion protein) was 0.739 µM.

Cc1ccc(NC(=O)c2ccc(CN3CCN(CCO)CC3)cc2)cc1Nc1nccc(-c2cccnc2)n1 showed an IC50 (Bcr/Abl fusion protein) of 7.08 µM.

With Cc1ccc(NC(=O)c2ccc(CN3CCN(CCF)CC3)cc2)cc1Nc1nccc(-c2cccnc2)n1 the IC50 (Bcr/Abl fusion protein) was 1.38 µM.

With OC[C@H]1O[C@@H](O)[C@H]([18F])[C@@H](O)[C@@H]1O [FLUDEOXYGLUCOSE-F18] the Drug uptake (Intestine [22]) was “Active”, the Drug uptake (Intestine [23]) was “Active” and the Drug uptake (Mus musculus) was “Active”.
